Molecules are shown by their SMILES.

Series [1] deals with Serine/threonine-protein kinase MARK1 (Homo sapiens, UniProt Q9P0L2). Put plainly: Inhibition of MARK1.
Series [2] deals with Proto-oncogene tyrosine-protein kinase Src (Homo sapiens) (UniProt P12931). As to the kind of experiment: Inhibition of SRC at 1 uM.
Series [3] has as its target T1, Serine/threonine-protein kinase Sgk1 (Homo sapiens) (UniProt O00141).
T1 sequence (whole entry): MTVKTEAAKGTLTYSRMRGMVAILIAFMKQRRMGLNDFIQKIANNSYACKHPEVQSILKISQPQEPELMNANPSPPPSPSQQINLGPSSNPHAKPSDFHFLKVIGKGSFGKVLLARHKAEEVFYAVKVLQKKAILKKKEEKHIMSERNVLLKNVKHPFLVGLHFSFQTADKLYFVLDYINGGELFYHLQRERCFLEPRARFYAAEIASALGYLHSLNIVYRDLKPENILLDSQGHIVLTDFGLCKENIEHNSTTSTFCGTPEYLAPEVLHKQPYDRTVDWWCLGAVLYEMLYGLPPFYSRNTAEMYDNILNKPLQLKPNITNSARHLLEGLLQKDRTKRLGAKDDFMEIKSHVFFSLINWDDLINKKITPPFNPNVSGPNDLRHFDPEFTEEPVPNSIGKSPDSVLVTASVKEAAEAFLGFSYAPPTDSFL
Put plainly: Inhibition of SGK at 1 uM.

For series [4], the target named is Angiopoietin-1 receptor (Homo sapiens) (UniProt Q02763). As to the kind of experiment: Inhibition of TEK at 1 uM.
Series [5] has as its target T2, 3-phosphoinositide-dependent protein kinase 1 (Homo sapiens, UniProt O15530).
T2 sequence (O15530 whole entry): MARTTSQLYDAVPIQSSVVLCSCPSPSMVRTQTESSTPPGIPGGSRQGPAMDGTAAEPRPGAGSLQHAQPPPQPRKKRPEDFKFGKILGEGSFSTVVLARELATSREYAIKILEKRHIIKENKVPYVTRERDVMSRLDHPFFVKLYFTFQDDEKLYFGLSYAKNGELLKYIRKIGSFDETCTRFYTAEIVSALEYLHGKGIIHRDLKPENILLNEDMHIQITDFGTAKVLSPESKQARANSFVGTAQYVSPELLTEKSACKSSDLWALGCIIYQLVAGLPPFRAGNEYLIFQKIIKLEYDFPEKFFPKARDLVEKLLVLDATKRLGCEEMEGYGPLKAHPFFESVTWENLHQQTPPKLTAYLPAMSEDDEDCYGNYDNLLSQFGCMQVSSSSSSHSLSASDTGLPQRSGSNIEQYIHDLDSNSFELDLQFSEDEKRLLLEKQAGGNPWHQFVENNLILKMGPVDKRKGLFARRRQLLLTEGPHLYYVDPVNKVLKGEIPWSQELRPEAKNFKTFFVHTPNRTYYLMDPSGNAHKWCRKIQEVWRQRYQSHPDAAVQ
Put plainly: Inhibition of PDK1-mediated AKT1 phosphorylation at T308 in human SKOV3 cells after 2 hrs by ELISA. The format is cell-based, SK-OV-3. The procedure, abridged:
(§1)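 Cells seeded at 50,000 per well and left to adhere overnight. Inhibitor was added as a 3-fold serial dilution from 0.0169 nM to 10 μM for 2 h, then cells were lysed. Lysates were tested in a commercial pAKT-T308 sandwich ELISA per the kit protocol. IC50 from duplicates, each run repeated at least twice.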
(In general: In an ELISA, binding on a coated surface is turned into a signal by an enzyme label.)

Series [6] concerns the target Mitogen-activated protein kinase 1 (Homo sapiens) (UniProt P28482). As to the kind of experiment: Inhibition of MAPK1 at 1 uM.
In series [7] the target is Fibroblast growth factor receptor 1 (Homo sapiens) (UniProt P11362). Put plainly: Inhibition of FGFR1 at 1 uM.
Series [8] deals with T3, High affinity nerve growth factor receptor (Homo sapiens, UniProt P04629). Put plainly: Inhibition of TrkA.
Target sequence in this assay (P04629 whole entry): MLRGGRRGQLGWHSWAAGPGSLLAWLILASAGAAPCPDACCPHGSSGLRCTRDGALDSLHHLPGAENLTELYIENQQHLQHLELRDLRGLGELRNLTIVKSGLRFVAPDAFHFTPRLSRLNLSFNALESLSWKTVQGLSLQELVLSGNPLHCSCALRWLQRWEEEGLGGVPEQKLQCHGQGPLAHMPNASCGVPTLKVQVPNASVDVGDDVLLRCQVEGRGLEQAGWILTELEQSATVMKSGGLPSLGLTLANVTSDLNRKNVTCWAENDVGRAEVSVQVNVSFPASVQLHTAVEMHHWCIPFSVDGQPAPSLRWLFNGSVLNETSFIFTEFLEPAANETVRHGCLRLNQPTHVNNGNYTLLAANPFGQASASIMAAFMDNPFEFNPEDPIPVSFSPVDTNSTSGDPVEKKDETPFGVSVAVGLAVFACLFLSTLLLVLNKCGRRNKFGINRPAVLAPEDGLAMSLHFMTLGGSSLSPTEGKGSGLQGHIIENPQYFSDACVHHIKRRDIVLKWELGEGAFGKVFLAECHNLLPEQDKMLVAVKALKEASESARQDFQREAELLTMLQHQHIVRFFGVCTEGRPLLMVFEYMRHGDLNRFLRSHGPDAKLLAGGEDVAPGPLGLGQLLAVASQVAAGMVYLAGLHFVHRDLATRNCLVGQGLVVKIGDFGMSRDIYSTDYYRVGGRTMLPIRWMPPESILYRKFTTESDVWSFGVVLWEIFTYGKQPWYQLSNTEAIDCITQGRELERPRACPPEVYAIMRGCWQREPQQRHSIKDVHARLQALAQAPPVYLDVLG
Series [9] concerns the target T3, High affinity nerve growth factor receptor. Put plainly: Inhibition of NTRK1 at 1 uM.
Series [10] concerns the target T2, 3-phosphoinositide-dependent protein kinase 1. Put plainly: Inhibition of PDK1-mediated AKT1 phosphorylation at T308 in human A549 cells after 2 hrs by ELISA. The format is cell-based. In outline:
as §1

Series [11] addresses Serine/threonine-protein kinase Chk2 (Homo sapiens) (UniProt O96017). Put plainly: Inhibition of CHEK2 at 1 uM.
The target in series [12] is Cyclin-dependent kinase 2/cyclin A (Homo sapiens) (UniProt P24941+P20248+P78396). Put plainly: Inhibition of CDK2/cyclinA at 1 uM. The format is protein-complex assay.
The target of series [13] is Calcium/calmodulin-dependent protein kinase type II subunit alpha (Homo sapiens) (UniProt Q9UQM7). As to the kind of experiment: Inhibition of CAMK2A at 1 uM.
Series [14] concerns the target Serine/threonine-protein kinase 26 (Homo sapiens) (UniProt Q9P289). As to the kind of experiment: Inhibition of MST4 at 1 uM.
Series [15] concerns the target Serine/threonine-protein kinase PAK 4 (Homo sapiens) (UniProt O96013). Put plainly: Inhibition of PAK4 at 1 uM.
Series [16] addresses Glycogen synthase kinase-3 beta (Homo sapiens, UniProt P49841). Put plainly: Inhibition of GSK3-beta.
Series [17] concerns the target cAMP-dependent protein kinase catalytic subunit alpha (Homo sapiens) (UniProt P17612). As to the kind of experiment: Inhibition of PRKACA at 1 uM.
Series [18] concerns the target Myosin light chain kinase 2, skeletal/cardiac muscle (Homo sapiens) (UniProt Q9H1R3). As to the kind of experiment: Inhibition of MYLK2 at 1 uM.
A short description of series [19]: Passive permeability in canine kidney cells. The format is ADME, cell-based, Canis lupus familiaris. The note with it: dog; read-out: permeability.
A short description of series [20]: Inhibition of p38 at 1 uM.
For series [21], the target named is T4, Serine/threonine-protein kinase Chk1 (Homo sapiens) (UniProt O14757).
T4 sequence (whole entry): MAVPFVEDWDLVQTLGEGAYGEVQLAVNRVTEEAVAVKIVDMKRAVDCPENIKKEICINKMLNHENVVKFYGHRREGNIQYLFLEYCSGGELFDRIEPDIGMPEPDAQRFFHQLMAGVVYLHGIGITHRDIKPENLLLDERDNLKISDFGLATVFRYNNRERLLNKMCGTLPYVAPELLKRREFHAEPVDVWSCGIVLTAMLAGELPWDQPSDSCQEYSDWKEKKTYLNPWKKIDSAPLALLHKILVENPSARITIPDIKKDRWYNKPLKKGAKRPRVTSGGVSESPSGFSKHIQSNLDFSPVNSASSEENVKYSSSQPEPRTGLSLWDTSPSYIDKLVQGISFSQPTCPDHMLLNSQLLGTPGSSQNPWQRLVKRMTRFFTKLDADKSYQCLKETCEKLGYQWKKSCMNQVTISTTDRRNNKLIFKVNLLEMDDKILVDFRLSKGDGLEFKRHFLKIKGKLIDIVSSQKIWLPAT
Put plainly: Inhibition of CHEK1 at 1 uM.

Series [22] deals with Vascular endothelial growth factor receptor 2 (Homo sapiens) (UniProt P35968). As to the kind of experiment: Inhibition of KDR at 1 uM.
Series [23] relates to A549. As to the kind of experiment: Antiproliferative activity against human A549 cells after 72 hrs by resazurin reduction assay. Particulars: A549, 72 h. The format is functional, cell-based. The procedure, abridged:
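Cells seeded at 3,000 per well, left to adhere overnight, then given inhibitor as a 3-fold serial dilution from 0.0169 nM to 10 μM. After 72 h, 250 μg/mL resazurin was added, followed by 6 h more at 37 °C. Fluorescence was read at ex 560 / em 590 nm.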
In general terms: Resazurin is reduced to fluorescent resorufin, in cell work by metabolically active cells.

The target of series [24] is RAC-alpha serine/threonine-protein kinase (Homo sapiens, UniProt P31749). As to the kind of experiment: Inhibition of His-tagged AKT1 using 5FAM-GRPRTSSFAEGCONH2 as substrate by fluorescence based assay.

Glycogen synthase kinase-3 beta, sequence (P49841 whole entry): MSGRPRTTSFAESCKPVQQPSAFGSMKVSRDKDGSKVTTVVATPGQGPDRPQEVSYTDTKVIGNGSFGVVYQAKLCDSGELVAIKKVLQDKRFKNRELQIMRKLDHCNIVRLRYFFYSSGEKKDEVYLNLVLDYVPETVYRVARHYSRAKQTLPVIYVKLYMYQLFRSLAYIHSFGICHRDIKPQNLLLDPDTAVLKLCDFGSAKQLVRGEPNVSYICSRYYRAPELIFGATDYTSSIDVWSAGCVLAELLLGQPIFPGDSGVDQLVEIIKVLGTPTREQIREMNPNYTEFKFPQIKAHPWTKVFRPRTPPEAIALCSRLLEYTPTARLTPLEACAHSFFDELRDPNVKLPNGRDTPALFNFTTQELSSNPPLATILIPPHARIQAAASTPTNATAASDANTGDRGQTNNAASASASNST
Fibroblast growth factor receptor 1 (Homo sapiens), sequence (P11362 22-822 limits assumed): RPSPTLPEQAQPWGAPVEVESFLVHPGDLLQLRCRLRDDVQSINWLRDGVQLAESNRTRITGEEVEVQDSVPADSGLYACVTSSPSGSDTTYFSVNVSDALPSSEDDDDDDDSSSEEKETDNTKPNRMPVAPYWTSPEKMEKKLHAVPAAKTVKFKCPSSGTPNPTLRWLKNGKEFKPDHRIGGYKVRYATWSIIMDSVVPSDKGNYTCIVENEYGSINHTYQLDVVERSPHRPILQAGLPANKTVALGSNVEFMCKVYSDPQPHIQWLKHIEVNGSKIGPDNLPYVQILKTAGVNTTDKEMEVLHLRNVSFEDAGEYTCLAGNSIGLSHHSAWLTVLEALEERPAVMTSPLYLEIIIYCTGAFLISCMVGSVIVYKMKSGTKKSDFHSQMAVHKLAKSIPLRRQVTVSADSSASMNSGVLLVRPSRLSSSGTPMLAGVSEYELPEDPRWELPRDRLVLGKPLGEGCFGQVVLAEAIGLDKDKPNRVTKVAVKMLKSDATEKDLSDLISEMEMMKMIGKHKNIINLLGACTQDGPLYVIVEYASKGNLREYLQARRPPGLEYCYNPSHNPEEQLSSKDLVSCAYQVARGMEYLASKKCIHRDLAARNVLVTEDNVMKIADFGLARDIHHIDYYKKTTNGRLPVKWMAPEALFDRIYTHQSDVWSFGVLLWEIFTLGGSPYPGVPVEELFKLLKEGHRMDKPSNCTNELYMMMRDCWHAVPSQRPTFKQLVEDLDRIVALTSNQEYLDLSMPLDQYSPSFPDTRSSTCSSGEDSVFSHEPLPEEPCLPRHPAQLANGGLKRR
Serine/threonine-protein kinase Chk2 (Homo sapiens), sequence (O96017 whole entry): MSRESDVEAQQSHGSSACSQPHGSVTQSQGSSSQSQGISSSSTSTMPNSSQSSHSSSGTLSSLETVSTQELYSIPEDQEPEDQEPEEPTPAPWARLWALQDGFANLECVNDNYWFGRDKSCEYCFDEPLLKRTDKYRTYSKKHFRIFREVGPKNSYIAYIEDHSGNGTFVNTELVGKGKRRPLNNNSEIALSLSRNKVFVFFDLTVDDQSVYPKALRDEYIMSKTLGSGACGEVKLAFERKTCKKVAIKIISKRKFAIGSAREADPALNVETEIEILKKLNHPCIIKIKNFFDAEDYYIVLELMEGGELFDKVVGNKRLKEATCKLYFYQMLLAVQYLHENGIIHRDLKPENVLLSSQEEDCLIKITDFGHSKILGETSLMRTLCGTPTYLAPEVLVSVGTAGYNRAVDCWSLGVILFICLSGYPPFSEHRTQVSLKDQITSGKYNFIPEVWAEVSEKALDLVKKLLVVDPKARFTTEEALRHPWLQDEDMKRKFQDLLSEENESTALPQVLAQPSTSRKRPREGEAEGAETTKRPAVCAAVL
Calcium/calmodulin-dependent protein kinase type II subunit alpha (Homo sapiens), sequence (Q9UQM7 whole entry): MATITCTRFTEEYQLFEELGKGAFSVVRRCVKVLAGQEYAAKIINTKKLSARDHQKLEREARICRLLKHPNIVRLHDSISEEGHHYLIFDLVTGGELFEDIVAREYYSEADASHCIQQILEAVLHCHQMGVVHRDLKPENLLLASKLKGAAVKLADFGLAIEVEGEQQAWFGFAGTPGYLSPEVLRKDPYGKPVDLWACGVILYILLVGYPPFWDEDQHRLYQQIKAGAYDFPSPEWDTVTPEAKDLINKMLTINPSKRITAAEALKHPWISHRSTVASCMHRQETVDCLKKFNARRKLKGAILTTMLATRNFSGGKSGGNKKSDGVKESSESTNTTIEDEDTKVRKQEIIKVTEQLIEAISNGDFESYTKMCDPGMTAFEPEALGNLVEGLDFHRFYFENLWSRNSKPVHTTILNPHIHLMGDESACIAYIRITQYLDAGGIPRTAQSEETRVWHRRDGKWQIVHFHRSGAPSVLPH
Vascular endothelial growth factor receptor 2 (Homo sapiens), sequence (P35968 whole entry): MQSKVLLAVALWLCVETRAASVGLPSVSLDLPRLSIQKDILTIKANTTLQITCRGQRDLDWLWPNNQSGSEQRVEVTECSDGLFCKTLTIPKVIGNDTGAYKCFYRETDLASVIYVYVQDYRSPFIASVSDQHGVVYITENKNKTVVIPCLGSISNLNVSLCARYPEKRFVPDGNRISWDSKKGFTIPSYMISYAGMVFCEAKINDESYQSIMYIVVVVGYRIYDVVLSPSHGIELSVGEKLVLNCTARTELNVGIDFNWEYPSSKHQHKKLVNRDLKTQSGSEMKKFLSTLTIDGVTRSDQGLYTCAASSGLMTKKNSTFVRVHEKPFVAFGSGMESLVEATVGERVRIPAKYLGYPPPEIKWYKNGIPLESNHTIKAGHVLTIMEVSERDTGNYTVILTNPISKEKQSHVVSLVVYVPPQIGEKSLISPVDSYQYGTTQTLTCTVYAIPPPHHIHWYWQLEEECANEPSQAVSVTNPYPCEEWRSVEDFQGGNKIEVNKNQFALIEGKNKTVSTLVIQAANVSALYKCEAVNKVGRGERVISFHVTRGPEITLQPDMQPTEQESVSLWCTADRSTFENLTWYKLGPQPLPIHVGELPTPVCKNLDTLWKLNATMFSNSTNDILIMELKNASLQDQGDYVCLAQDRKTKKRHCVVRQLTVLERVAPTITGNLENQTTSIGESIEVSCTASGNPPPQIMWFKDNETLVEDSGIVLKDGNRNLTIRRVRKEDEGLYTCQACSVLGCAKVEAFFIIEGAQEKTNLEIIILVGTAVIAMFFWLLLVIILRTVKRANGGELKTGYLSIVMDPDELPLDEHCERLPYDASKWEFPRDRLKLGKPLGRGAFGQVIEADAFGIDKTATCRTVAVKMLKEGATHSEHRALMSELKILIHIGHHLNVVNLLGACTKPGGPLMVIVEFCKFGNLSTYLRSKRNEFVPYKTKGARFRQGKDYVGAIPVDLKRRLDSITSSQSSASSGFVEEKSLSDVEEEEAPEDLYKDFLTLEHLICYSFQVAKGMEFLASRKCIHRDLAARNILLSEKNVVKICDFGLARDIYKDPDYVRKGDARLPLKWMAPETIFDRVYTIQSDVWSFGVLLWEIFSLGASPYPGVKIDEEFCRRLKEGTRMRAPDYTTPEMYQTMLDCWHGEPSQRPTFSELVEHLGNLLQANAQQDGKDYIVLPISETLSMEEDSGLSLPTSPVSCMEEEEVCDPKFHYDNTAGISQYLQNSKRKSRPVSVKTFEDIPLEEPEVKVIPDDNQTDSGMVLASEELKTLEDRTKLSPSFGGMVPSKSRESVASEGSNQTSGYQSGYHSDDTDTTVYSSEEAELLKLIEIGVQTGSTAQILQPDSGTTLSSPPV
Myosin light chain kinase 2, skeletal/cardiac muscle (Homo sapiens), sequence (Q9H1R3 whole entry): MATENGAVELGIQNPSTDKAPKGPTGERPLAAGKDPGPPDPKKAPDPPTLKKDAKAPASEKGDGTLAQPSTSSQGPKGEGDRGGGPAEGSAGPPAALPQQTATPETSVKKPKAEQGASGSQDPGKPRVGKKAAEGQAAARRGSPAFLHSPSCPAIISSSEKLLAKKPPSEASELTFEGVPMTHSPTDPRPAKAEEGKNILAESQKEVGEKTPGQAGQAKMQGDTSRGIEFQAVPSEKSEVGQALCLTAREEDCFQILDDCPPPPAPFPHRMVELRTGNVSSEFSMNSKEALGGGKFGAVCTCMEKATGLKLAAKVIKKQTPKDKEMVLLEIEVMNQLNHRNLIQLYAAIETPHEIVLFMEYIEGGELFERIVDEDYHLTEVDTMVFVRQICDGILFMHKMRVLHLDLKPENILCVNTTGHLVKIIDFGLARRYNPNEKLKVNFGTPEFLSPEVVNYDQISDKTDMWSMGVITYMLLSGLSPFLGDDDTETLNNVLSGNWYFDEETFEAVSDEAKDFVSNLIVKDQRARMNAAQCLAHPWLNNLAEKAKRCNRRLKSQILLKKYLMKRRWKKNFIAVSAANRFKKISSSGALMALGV

For the compound `CC(=O)N1CC[C@@H](Nc2cncc(C(=O)c3cn(C(C)C)c4ncnc(N)c34)n2)[C@H]1c1ccccc1`, the IC50 in series [1] was 1300 nM; in series [5], 200 nM; in series [8], 910 nM; in [10], 300 nM; in [16], 860 nM. For the same compound, the inhibition in series [2] is 14%; in [3] it was 30%; in [4], 5%; in series [6] it was 3%; in [7], 6%; in series [9] it was 59%. Also, the inhibition in [11] was 94%; in series [12], 12%; in series [13] it was 32%; in [14], -6%; in series [15], 25%; in series [17] it was 30%. Also, the inhibition in series [18] was -2%; in [20], 0%; in series [21], 7%; in series [22] it was 34%. Further, the Papp in [19] came out at 11 ×10⁻⁶ cm/s. The concentration for a half-maximal effect (EC50) in series [23] amounted to 5200 nM. In [24], this compound registered an inhibitory constant (Ki) of 1100 nM.
In the case of `CC(C)n1cc(C(=O)c2cncc(N[C@@H]3CCN(C=O)[C@@H]3c3ccc(F)cc3)n2)c2c(N)ncnc21`, the IC50 is 110 nM in [1]; 70 nM in series [5]; 200 nM in [8]; 50 nM in series [10]; 180 nM in [16]. Moreover, the inhibition in [2] was 29%; in series [3] it was 48%; in [4] it was 10%; in series [6], 5%; in [7] it was 17%; in series [9], 74%. In addition, the inhibition in series [11] was determined as 98%; in [12] it was 44%; in series [13] it was 62%; in series [14], 4%; in series [15] it was 63%; in [17], 74%. Besides, the inhibition in series [18] was 3%; in series [20], 6%; in series [21], 38%; in [22], 49%. For the same compound, in series [19], the Papp was found to be 11 ×10⁻⁶ cm/s. In addition, the response in series [23] was half-maximal at 1800 nM (EC50). Besides, the affinity in series [24] corresponds to a Ki of 170 nM.
Regarding `CC(=O)N1CC[C@@H](Nc2cncc(C(=O)c3cn(C(C)C)c4ncnc(N)c34)n2)[C@H]1c1ccc(F)cc1`, the concentration for half-maximal inhibition (IC50) amounted to 590 nM in series [1]; 70 nM in series [5]; 620 nM in [8]; 80 nM in series [10]; 340 nM in series [16]. The inhibition in [2] is 21%; in series [3], 61%; in series [4], 19%; in [6], -4%; in [7], 7%; in series [9], 63%. For the same compound, the inhibition worked out at 99% in series [11]; 34% in series [12]; 73% in series [13]; 8% in [14]; 46% in [15]; 58% in series [17]. Also, the inhibition in series [18] was -8%; in [20] it was -1%; in series [21] it was 24%; in series [22], 51%. Moreover, the Papp in [19] was found to be 11 ×10⁻⁶ cm/s. Besides, the half-maximal effective concentration (EC50) in series [23] worked out at 2200 nM. For the same compound, in [24], the inhibition constant Ki is 360 nM.

As usually defined, the IC50 is the concentration needed to halve the response being measured. Broadly, the inhibition is the change of the read-out against control, counted positive when it falls. Usually EC50 stands for the midpoint of the concentration-response curve. What is called Ki is a measure of affinity in units of concentration, obtained from inhibition or displacement. The low end stands for tighter binding, the high end for weaker binding.

(Values after ChEMBL document CHEMBL1938337, “Discovery of novel, potent, and selective inhibitors of 3-phosphoinositide-dependent kinase (PDK1)” (J Med Chem, 2011).)
